From ChEMBL document CHEMBL3259598, “Lignan dicarboxylates and terpenoids from the flower buds of Cananga odorata and their inhibitory effects on melanogenesis” (J Nat Prod, 2014)
pIC50: −log10 of the molar value.

Columns and labels:
[1] = Inhibition of melanogenesis in mouse B16-4A5 cells after 72 hrs by spectrophotometry relative to control; assay type: functional, cell-based; conditions: for pIC50: Mus musculus, B16-4A5, 72 h, read-out: IC50
Outline: (§1)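 Murine B16 melanoma 4A5 cells seeded at 2.0 × 10^4 cells/well in 24-well plates and cultured 24 h, then given test compound (DMSO, final 0.1%) plus 1 mM theophylline for 72 h. Cells trypsinized, washed and lysed in 1 M NaOH at 80 °C for 30 min; lysate absorbance read at 405 nm. Inhibition is corrected for cell viability, mean ± SEM (n = 4); IC50 determined graphically.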

[2] = Inhibition of melanogenesis in mouse B16-4A5 cells at 1 uM after 72 hrs by spectrophotometry relative to control; assay type: functional; conditions: B16-4A5, 72 h; outline: as §1
[3] = Inhibition of melanogenesis in mouse B16-4A5 cells at 100 uM after 72 hrs by spectrophotometry relative to control; assay type: functional; conditions: B16-4A5, 72 h; outline: as §1
[4] = Inhibition of melanogenesis in mouse B16-4A5 cells at 30 uM after 72 hrs by spectrophotometry relative to control; assay type: functional; conditions: B16-4A5, 72 h; outline: as §1
[5] = Inhibition of melanogenesis in mouse B16-4A5 cells at 3 uM after 72 hrs by spectrophotometry relative to control; assay type: functional; conditions: B16-4A5, 72 h; outline: as §1
[6] = Cytotoxicity against mouse B16-4A5 cells assessed as viable cells at 30 uM after 72 hrs by WST-8 assay; assay type: cell-based; conditions: read-out: Activity
Outline: (§2)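 B16 melanoma 4A5 cells (DMEM, 4.5 g/L glucose, 10% FBS, 37 °C, 5% CO2) seeded at 5.0 × 10^4 cells/well in 96-well plates, grown 24 h, then exposed to test compound (DMSO, final 0.1%) for 70 h. After a PBS wash, cells were given DMEM plus WST-8 for 2 h more. Formazan read at 450 nm (reference 655 nm).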

[7] = Inhibition of melanogenesis in mouse B16-4A5 cells at 10 uM after 72 hrs by spectrophotometry relative to control; assay type: functional; conditions: B16-4A5, 72 h; outline: as §1
[8] = Cytotoxicity against mouse B16-4A5 cells assessed as viable cells at 10 uM after 72 hrs by WST-8 assay; assay type: cell-based; conditions: read-out: Activity; outline: as §2

Structure (SMILES) | IC50 [1] [µM] | inhibition at 1 µM [2] [%] | inhibition at 100 µM [3] [%] | inhibition at 30 µM [4] [%] | inhibition at 3 µM [5] [%] | viability at 72 h, 30 µM [6] [%] | inhibition at 10 µM [7] [%] | pIC50 [1] | viability at 72 h, 10 µM [8] [%]
O=C[C@]1(/C=C\O[C@@H]2O[C@H](CO)[C@@H](O)[C@H](O)[C@H]2O)CC[C@H](COC(=O)C(=C/c2ccc(O)cc2)/C(=C\c2ccc(O)c(O)c2)C(=O)OC[C@H]2CC[C@](C=O)(/C=C\O[C@@H]3O[C@H](CO)[C@@H](O)[C@H](O)[C@H]3O)[C@@H](O)C2)C[C@@H]1O | > 100 | 28.6 | 16.7 | 34.8 | 30.2 | > 95.2 | 31.8 |  | 
O=C[C@]1(/C=C\O[C@@H]2O[C@H](CO)[C@@H](O)[C@H](O)[C@H]2O)CC[C@H](COC(=O)C2=Cc3cc(O)c(O)cc3[C@@H](c3ccc(O)cc3)[C@@H]2C(=O)OC[C@H]2CC[C@](C=O)(/C=C\O[C@@H]3O[C@H](CO)[C@@H](O)[C@H](O)[C@H]3O)[C@@H](O)C2)C[C@@H]1O | > 100 | 9.2 | 8.7 | 2.9 | 8.7 | > 80.3 | 3.6 |  | 
O=C[C@]1(/C=C\O[C@@H]2O[C@H](CO)[C@@H](O)[C@H](O)[C@H]2O)CC[C@H](COC(=O)C2=Cc3ccc(O)c(O)c3[C@@H](c3ccc(O)cc3)[C@@H]2C(=O)OC[C@H]2CC[C@](C=O)(/C=C\O[C@@H]3O[C@H](CO)[C@@H](O)[C@H](O)[C@H]3O)[C@@H](O)C2)C[C@@H]1O | > 100 | 12.8 | -27.9 | 8.4 | 14.9 | > 80.3 | 9.4 |  | 
O=C[C@]1(/C=C\O[C@@H]2O[C@H](CO)[C@@H](O)[C@H](O)[C@H]2O)CC[C@H](COC(=O)/C=C/c2ccc(O)c(O)c2)C[C@@H]1O | > 100 | -3.8 | 12.2 | 11.4 | -8.5 | > 95.2 | 9.3 |  | 
CO[C@@H]1C[C@]2(CC[C@H](COC(=O)/C=C/c3ccc(O)c(O)c3)C[C@@H]2O)[C@@H](OC)O1 | 3.6 | 34.7 | 66.8 | 62.8 | 42.8 | > 95.2 | 65.2 |  | 
CO[C@H]1C[C@]2(CC[C@H](COC(=O)/C=C/c3ccc(O)c(O)c3)C[C@@H]2O)[C@H](OC)O1 | 19.3 | 13.5 | 81.2 | 60 | 16.9 | > 80.3 | 36.4 |  | 
CC(C)[C@@H]1CC[C@@](C)(O)[C@H]2CCC(C=O)=C[C@@H]12 | 26.2 | 19.2 | 66.3 | 50.8 | 29.9 | > 80.3 | 35.8 |  | 
CC(C)[C@H]1CC[C@]2(C)[C@@H](O)CCC(C=O)=C[C@@H]12 | 57.5 | -4.4 | 58.8 | 37.7 | 9.2 | > 80.3 | 14.7 |  | 
CC(C)[C@H]1CC[C@]2(C)C(=O)CCC(C=O)=C[C@@H]12 | 2.5 | 45.5 | 80.6 | 68.5 | 50.3 | > 95.2 | 57.6 |  | 
C=C1/C=C/[C@H](C(C)C)CCC(=C)[C@H](O)CC1 | 17.3 | 28.9 | 62.2 | 61.2 | 30.5 | > 95.2 | 40.6 |  | 
O=C[C@]1(CCO[C@@H]2O[C@H](CO)[C@@H](O)[C@H](O)[C@H]2O)CC[C@H](COC(=O)C(=C/c2ccc(O)cc2)/C(=C\c2ccc(O)c(O)c2)C(=O)OC[C@H]2CC[C@](C=O)(CCO[C@@H]3O[C@H](CO)[C@@H](O)[C@H](O)[C@H]3O)[C@@H](O)C2)C[C@@H]1O |  | 8.1 | 29.8 | 24.2 | 18 | > 95.2 | 18.4 |  | 
O=C(OC[C@H]1CC[C@](CO)(CCO[C@@H]2O[C@H](CO)[C@@H](O)[C@H](O)[C@H]2O)[C@@H](O)C1)C(=C/c1ccc(O)cc1)/C(=C\c1ccc(O)c(O)c1)C(=O)OC[C@H]1CC[C@](CO)(CCO[C@@H]2O[C@H](CO)[C@@H](O)[C@H](O)[C@H]2O)[C@@H](O)C1 | > 100 | 22.3 | 25.3 | 32.3 | 27.2 | > 80.3 | 27.3 |  | 
O=C(OC[C@H]1CC[C@](CO)(CCO)[C@@H](O)C1)C(=C/c1ccc(O)cc1)/C(=C\c1ccc(O)c(O)c1)C(=O)OC[C@H]1CC[C@](CO)(CCO)[C@@H](O)C1 |  | 36.1 | 44.2 | 49.8 | 45 | > 95.2 | 59 | 5.30 | 
COc1ccc(/C=C(C(=O)OC[C@H]2CC[C@](CO)(CCO)[C@@H](O)C2)\C(=C/c2ccc(OC)c(OC)c2)C(=O)OC[C@H]2CC[C@](CO)(CCO)[C@@H](O)C2)cc1 |  | 34.4 | -15.7 | -19.9 | 24.1 | 68.8 | 8.1 |  | 82
COC(=O)C(=C/c1ccc(OC)cc1)/C(=C\c1ccc(OC)c(OC)c1)C(=O)OC |  | 49 | 11.5 | 35.9 | 48.4 | > 74.5 | 43.6 |  | 
OCC[C@@]1(CO)CC[C@H](CO)C[C@@H]1O |  | 45 | 25.6 | 51.6 | 55.1 | > 95.2 | 55.9 | 5.70 | 
OC[C@H]1CC[C@](CO)(CCO[C@@H]2O[C@H](CO)[C@@H](O)[C@H](O)[C@H]2O)[C@@H](O)C1 |  | 16.1 | -9.4 | -2.5 | 17.9 | > 80.3 | 15.3 |  | 
C=C1CC[C@@H](O)[C@]2(C)CC[C@@H](C(C)C)[C@H](O)[C@@H]12 | 8.4 | 42.3 | 59.2 | 54.7 | 39.7 | > 74.5 | 53.8 |  | 
CC(C)[C@@H]1CC[C@@](C)(O)[C@@H]2CCC(C=O)=C[C@H]21 | 5.1 | 25 | 48.8 | 65.9 | 45.5 | > 80.3 | 64 |  | 
CC(C)[C@@H]1CC[C@@]2(C)[C@H](O)CCC(C=O)=C[C@@H]12 [APHANAMOL II] | > 100 | 37.6 | 42.1 | 28.3 | 34.3 | > 74.5 | 32.9 |  | 
